Results collected from several papers.
Compare with care: the assays were run in different laboratories.
Cell line: HCT-116
Observed: cell growth or viability

| Structure (SMILES) | method | concentration | time | measurement | result |
| --- | --- | --- | --- | --- | --- |
| COc1ccc(C(=O)/C=C/c2ccc3ccccc3c2)cc1S(N)(=O)=O | SRB |  | 48 h | GI50 | 1900 nM |
| COc1cc(/C=N/n2c(C)nc3ccc(C)cc3c2=O)cc([N+](=O)[O-])c1O | LDH | 200 µg/mL | 24 h | viability | 90% |
| COc1ccc(NC(=O)c2c(Nc3ccccc3)sc(C(=O)NN=Cc3cc(OC)c(OC)c(OC)c3)c2NC(C)=O)cc1 | SRB | 0.1 µM | 48 h | viability | 86.1% |
| COc1cc2c(OC)nc3c4cc5c(cc4cc(OCCCN4CC=CC4)c3c2cc1OC)OCO5 | MTT |  | 72 h | GI50 | 1300 nM |
| COc1ccccc1/C=C/C(=O)c1ccc(OC)c(S(N)(=O)=O)c1 | SRB |  | 48 h | GI50 | 2500 nM |
| CCc1ccc(/C=N/n2c(C)nc3ccc(C)cc3c2=O)s1 | LDH | 200 µg/mL | 24 h | viability | 86.5% |
| COc1cccc(Oc2ccccc2NC(=O)CNC(=O)c2cccc3ccccc23)c1 | SRB |  | 48 h | GI50 | 95.5 nM |
| COc1cc2c(OC)nc3c4cc5c(cc4cc(OCCCN(C)C)c3c2cc1OC)OCO5 | MTT |  | 72 h | GI50 | 15000 nM |
| COc1ccc(C(=O)/C=C/c2ccccc2Br)cc1S(N)(=O)=O | SRB | 10 µM |  | inhibition | 197% |
| COc1cc(CNC(=O)CCCC/C=C/C(C)C)ccc1O | SRB | 10 µM |  | inhibition | 0% |
| COc1ccc(C(=O)/C=C/c2cccnc2)cc1S(N)(=O)=O | SRB |  | 48 h | GI50 | 3200 nM |
| COc1cc2c(OC)nc3c4cc5c(cc4cc(OCCN(C)C)c3c2cc1OC)OCO5 | MTT |  | 72 h | GI50 | > 100000 nM |
| CNC(=O)c1cc(Oc2ccc(NC(=O)Nc3ccc(Cl)c(C(F)(F)F)c3)cc2)ccn1 | SRB | 1 µM | 48 h | viability | 46.6% |
| COc1ccc(C(=O)/C=C/c2cccc(Cl)c2Cl)cc1S(N)(=O)=O | SRB |  | 48 h | GI50 | 1300 nM |
| Cc1nc2ccc(Cl)cc2c(=O)n1NC(=O)CCl | LDH | 200 µg/mL | 24 h | viability | 89% |
| COc1ccc(C(=O)/C=C/c2ccc(Cl)c(Cl)c2)cc1S(N)(=O)=O | SRB | 10 µM |  | inhibition | 196% |
| COc1cc2c(OC)nc3c4cc5c(cc4cc(OCCCN4CCC(N6CCCCC6)CC4)c3c2cc1OC)OCO5 | MTT |  | 72 h | GI50 | 5700 nM |
| COc1ccc(NC(=O)c2c(Nc3ccccc3)sc(C#N)c2NC(=O)CNc2ccc(Cl)cc2)cc1 | SRB | 0.1 µM | 48 h | viability | 72% |
| Cc1c(OCC(F)(F)F)ccnc1COc1ccc(NC(=O)Nc2cccc(C(F)(F)F)c2)cc1 | MTT |  | 72 h | IC50 | 5430 nM |
| COc1ccc(NC(=O)c2c(Nc3ccccc3)sc(C(=O)NN=Cc3ccc(Cl)cc3)c2NC(C)=O)cc1 | SRB | 1 µM | 48 h | viability | 74.2% |
| COc1ccc(C(=O)/C=C/c2cccc(Br)c2)cc1S(N)(=O)=O | SRB | 10 µM |  | inhibition | 199% |
| COc1ccc(NC(=O)c2c(Nc3ccccc3)sc(C#N)c2NC(=O)CNc2ccc(OC)c(OC)c2)cc1 | SRB | 0.1 µM | 48 h | viability | 76% |
| Cc1cc(C)n(C(=S)[S][Au][PH](CCCCCC[PH]([Au][S]C(=S)n2nc(C)cc2C)(c2ccccc2)c2ccccc2)(c2ccccc2)c2ccccc2)n1 |  |  |  | GI50 | 380 nM |
| COc1ccc(NCC(=O)Nc2c(C#N)sc(Nc3ccccc3)c2C(=O)Nc2ccc(OC)cc2)cc1 | SRB | 10 nM | 48 h | viability | 82.6% |
| COc1cc(/C=N/n2c(C)nc3ccc(C)cc3c2=O)ccc1OCc1ccccc1 | LDH | 200 µg/mL | 24 h | viability | 74.5% |
| COc1ccc(C(=O)/C=C/c2cccc3ccccc23)cc1S(N)(=O)=O | SRB |  | 48 h | GI50 | 1300 nM |
| COc1ccc(C=NNC(=O)c2sc(Nc3ccccc3)c(C(=O)Nc3ccc(OC)cc3)c2NC(C)=O)cc1 | SRB | 10 µM | 48 h | viability | 46.8% |
